pIC50: −log10 of the molar value. Calls of active or inactive are those of the source. No cut-off for these calls is given here.
Tests used:
[1] = test system: Plasmodium falciparum; experiment: Antiplasmodial activity against Plasmodium falciparum Dd2 assessed as reduction in parasite growth after 72 hrs by SYBR Green 1 staining based assay; assay type: functional, organism-based; settings: for pIC50: read-out: IC50
Summary of the method: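 Dd2 cultures started at ring stage, 1% hematocrit and 1% parasitemia. Grown 72 h at 37 °C in 5% CO2/5% O2/90% N2 across increasing drug concentrations. Viability read by SYBR Green I DNA quantitation in lysis buffer. IC50 from nonlinear regression; mean of three independent determinations, each in triplicate, ± SEM.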

[2] = test system: A2780; experiment: Cytotoxicity against human A2780 cells assessed as reduction in cell viability after 2 days by AlamarBlue assay; assay type: ADME, cell-based; settings: A2780, 48 h
[3] = Hemolytic activity in human RBC; assay type: cell-based, Erythrocyte; settings: human red blood cells (erythrocytes)
[4] = test system: Plasmodium falciparum; experiment: Antiplasmodial activity against Plasmodium falciparum Dd2 schizonts form infected in erythrocytes assessed as reduction in parasite growth at 0.5 uM after 6 hrs by Giemsa staining based light microscopic method; assay type: functional, organism-based
Summary of the method: (§1)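 Compound added at schizont stage (40–42 post-invasion). Morphology assessed on Giemsa-stained thin blood smears at 6, 24 and 48 h of treatment and compared with untreated controls. Two or more independent experiments.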

[5] = test system: Plasmodium falciparum; experiment: Antiplasmodial activity against Plasmodium falciparum Dd2 schizonts form infected in erythrocytes assessed as reduction in ring stage formation at 0.5 uM after 6 hrs by Giemsa staining based light microscopic method; assay type: functional, organism-based; summary of the method: as §1
[6] = test system: Plasmodium falciparum; experiment: Antiplasmodial activity against Plasmodium falciparum Dd2 schizonts form infected in erythrocytes assessed as reduction in reinvasion at 0.5 uM after 6 hrs by Giemsa staining based light microscopic method; assay type: functional, organism-based; summary of the method: as §1
[7] = test system: Plasmodium falciparum; experiment: Antiplasmodial activity against Plasmodium falciparum Dd2 schizonts form infected in erythrocytes assessed as morphological defects at 0.5 uM after 48 hrs by Giemsa staining based light microscopic method; assay type: functional, organism-based; summary of the method: as §1
[8] = test system: Plasmodium falciparum; experiment: Antiplasmodial activity against Plasmodium falciparum Dd2 schizonts form infected in erythrocytes assessed as reduction in trophozoites formation at 0.5 uM after 48 hrs by Giemsa staining based light microscopic method; assay type: functional, organism-based; summary of the method: as §1
[9] = test system: Plasmodium falciparum; experiment: Antiplasmodial activity against Plasmodium falciparum Dd2 ring stage form infected in erythrocytes assessed as reduction in parasite growth at 0.5 uM after 6 to 72 hrs by Giemsa staining based light microscopic method; assay type: functional, organism-based
Summary of the method: (§2)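 Compound added at ring stage (2–4 h post-invasion). Development followed on Giemsa-stained thin blood smears after 6, 24, 48 and 72 h of treatment and compared with untreated controls. Two or more independent experiments.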

[10] = test system: Plasmodium falciparum; experiment: Antiplasmodial activity against Plasmodium falciparum Dd2 ring stage form infected in erythrocytes assessed as reduction in reinvasion at 0.5 uM after 48 to 72 hrs by Giemsa staining based light microscopic method; assay type: functional, organism-based; summary of the method: as §2
[11] = Cytotoxicity against mouse 3T3 cells by neutral red uptake assay; assay type: cell-based; settings: NIH3T3 cells, read-out: TC50 (the source's name)
[12] = test system: Plasmodium falciparum; experiment: Antiplasmodial activity against Plasmodium falciparum Dd2 schizonts form infected in erythrocytes assessed as reduction in trophozoites formation at 1 uM after 48 hrs by Giemsa staining based light microscopic method; assay type: functional, organism-based; summary of the method: as §1
[13] = test system: Plasmodium falciparum; experiment: Antiplasmodial activity against Plasmodium falciparum Dd2 schizonts form infected in erythrocytes assessed as reduction in parasite growth at 1 uM after 6 hrs by Giemsa staining based light microscopic method; assay type: functional, organism-based; summary of the method: as §1
[14] = test system: Plasmodium falciparum; experiment: Antiplasmodial activity against Plasmodium falciparum Dd2 schizonts form infected in erythrocytes assessed as reduction in ring stage formation at 1 uM after 6 hrs by Giemsa staining based light microscopic method; assay type: functional, organism-based; summary of the method: as §1
[15] = test system: Plasmodium falciparum; experiment: Antiplasmodial activity against Plasmodium falciparum Dd2 schizonts form infected in erythrocytes assessed as morphological defects formation at 1 uM after 48 hrs by Giemsa staining based light microscopic method; assay type: functional, organism-based; summary of the method: as §1
[16] = test system: Plasmodium falciparum; experiment: Antiplasmodial activity against Plasmodium falciparum Dd2 schizonts form infected in erythrocytes assessed as reduction in reinvasion at 1 uM after 6 hrs by Giemsa staining based light microscopic method; assay type: functional, organism-based; summary of the method: as §1
[17] = test system: Plasmodium falciparum; experiment: Antiplasmodial activity against Plasmodium falciparum Dd2 ring stage form infected in erythrocytes assessed as reduction in reinvasion at 1 uM after 48 to 72 hrs by Giemsa staining based light microscopic method; assay type: functional, organism-based; summary of the method: as §2
[18] = test system: Plasmodium falciparum; experiment: Antiplasmodial activity against Plasmodium falciparum Dd2 ring stage form infected in erythrocytes assessed as reduction in parasite growth at 1 uM after 6 to 72 hrs by Giemsa staining based light microscopic method; assay type: functional, organism-based; summary of the method: as §2
[19] = test system: Plasmodium falciparum; experiment: Antiplasmodial activity against Plasmodium falciparum Dd2 schizonts form infected in erythrocytes assessed as reduction in ring stage formation at 1.25 uM after 6 hrs by Giemsa staining based light microscopic method; assay type: functional, organism-based
Summary of the method: (§3)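 Dd2 intraerythrocytic cultures were treated either at ring stage (2–4 h post-invasion) or at schizont stage (40–42 post-invasion). Development and morphology were followed by light microscopy of Giemsa-stained thin blood smears at 6, 24, 48 and 72 h of treatment and compared with untreated controls. Data come from two or more independent experiments.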

[20] = test system: Plasmodium falciparum; experiment: Antiplasmodial activity against Plasmodium falciparum Dd2 schizonts form infected in erythrocytes assessed as reduction in reinvasion at 1.25 uM after 6 hrs by Giemsa staining based light microscopic method; assay type: functional, organism-based; summary of the method: as §3
[21] = test system: Plasmodium falciparum; experiment: Antiplasmodial activity against Plasmodium falciparum Dd2 schizonts form infected in erythrocytes assessed as reduction in parasite growth at 1.25 uM after 6 hrs by Giemsa staining based light microscopic method; assay type: functional, organism-based; summary of the method: as §3
[22] = Plasmodium falciparum, Dd2, 72 h

C=CC[C@@]12C=C(OC)C(=O)[C@@H]([C@@H](c3ccc4c(c3)OCO4)[C@@H]1C)[C@@H]2O
pIC50 [1, 22]: < 4.00
pIC50 [2]: 4.30 to 5.00

CCCCCCCC/C=C/c1c(C)c(/C=C/CCCCCCCC)c2[n+](c1C)CCCCC2
pIC50 [1, 22]: 7.22
HC50 [3]: > 58 µM
Activity [4]: inactive
Activity [5]: inactive
Activity [6]: inactive
Activity [7]: Active
Activity [8]: Active

C=CC[C@@]1(OC)C=C2C(=CC1=O)O[C@H](c1ccc3c(c1)OCO3)[C@H]2C
IC50 [1]: Not Active
pIC50 [2]: 4.30 to 5.00

CCCCCCCCCCc1c(C)cc(C)nc1CCCOC
pIC50 [1, 22]: < 4.70

CCCCCCCC/C=C/c1c(C)cc(C)[n+]2c1CCC2
Activity [9]: inactive
pIC50 [1, 22]: 7.24
Activity [4]: inactive
Activity [5]: inactive
Activity [6]: inactive
Activity [10]: inactive

CCCCCCCC/C=C/c1c(C)cc(CCCOC)nc1C
pIC50 [1, 22]: 5.17

CCCCCCCC/C=C\c1c(C)cc(C)nc1CCCOC
pIC50 [1, 22]: 5.06

CCCCCCCCCCc1c(C)cc(C)[n+]2c1CCC2
Activity [9]: inactive
pIC50 [1, 22]: 7.22
Activity [4]: inactive
Activity [5]: inactive
Activity [6]: inactive
Activity [10]: inactive

C=CC[C@@]12C=C(OC)C(=O)C=C1O[C@H](c1ccc3c(c1)OCO3)[C@H]2C
pIC50 [1, 22]: < 4.52
pIC50 [2]: 4.30 to 5.00

C=CCc1c(O)c(OC)cc2c1O[C@H](c1ccc3c(c1)OCO3)[C@H]2C
pIC50 [1, 22]: 4.52
pIC50 [2]: 4.46 to 5.00

CCCCCCCC/C=C/c1c(C)cc2[n+](c1C)CCC2
Activity [9]: inactive
pIC50 [1, 22]: 6.77
Activity [4]: inactive
Activity [5]: inactive
Activity [6]: inactive
Activity [10]: inactive

CCCCCCCC/C=C\c1c(C)c(/C=C\CCCCCCCC)c2[n+](c1C)CCC2 [ANIBAMINE]
pIC50 [1, 22]: 6.77
CC50 [11]: > 22 µM
pIC50 [2]: 6.65

CCCCCCCC/C=C\c1c(C)nc(CCCOC)c(/C=C\CCCCCCCC)c1C
pIC50 [1, 22]: 4.71

CCCCCCCCCCc1c(C)nc(CCCOC)c(CCCCCCCCCC)c1C
pIC50 [1, 22]: < 4.70

CCCCCCCC/C=C/c1c(C)nc(C)c(/C=C/CCCCCCCC)c1C
pIC50 [1, 22]: < 4.70

CCCCCCCC/C=C/c1c(C)c(CCCCCCCCCC)c2[n+](c1C)CCC2
pIC50 [1, 22]: 6.61
pIC50 [2]: 6.62

CCCCCCCCCCc1c(C)c(CCCCCCCCCC)c2[n+](c1C)CCCC2
pIC50 [1, 22]: 7.24
HC50 [3]: > 58 µM
Activity [4]: inactive
Activity [5]: inactive
Activity [6]: inactive
Activity [7]: Active
Activity [8]: Active

CCCCCCCC/C=C\c1c(C)cc(C)nc1C
pIC50 [1, 22]: < 4.70

CCCCCCCC/C=C\c1c(C)nc(C)c(/C=C/CCCCCCCC)c1C
pIC50 [1, 22]: 4.70

CCCCCCCCCCc1c(C)cc(C)nc1C
pIC50 [1, 22]: < 4.70

CCCCCCCCCCc1c(C)c(CCCCCCCCCC)c2[n+](c1C)CCCCC2
Activity [12]: Active
Activity [13]: inactive
pIC50 [1, 22]: 7.11
HC50 [3]: > 58 µM
Activity [14]: inactive
Activity [15]: Active
Activity [16]: inactive

CCCCCCCC/C=C\c1c(C)nc(CCCOC)c(/C=C/CCCCCCCC)c1C
pIC50 [1, 22]: < 4.70

CCCCCCCC/C=C\c1c(C)c(/C=C\CCCCCCCC)c2[n+](c1C)CCCCC2
pIC50 [1, 22]: 7.17
HC50 [3]: > 58 µM
Activity [4]: inactive
Activity [5]: inactive
Activity [6]: inactive
Activity [7]: Active
Activity [8]: Active

CCCCCCCC/C=C\c1c(C)cc2[n+](c1C)CCC2
Activity [13]: inactive
pIC50 [1, 22]: 6.85
Activity [14]: inactive
Activity [17]: inactive
Activity [16]: inactive
Activity [18]: inactive

CCCCCCCC/C=C\c1c(CCCOC)nc(C)c(/C=C/CCCCCCCC)c1C
pIC50 [1, 22]: < 4.70

CCCCCCCCCCc1c(C)nc(C)c(CCCCCCCCCC)c1C
pIC50 [1, 22]: < 4.70

CCCCCCCC/C=C/c1c(C)cc(C)nc1CCCOC
pIC50 [1, 22]: < 4.70

CCCCCCCC/C=C/c1c(C)nc(CCCOC)c(/C=C/CCCCCCCC)c1C
pIC50 [1, 22]: < 4.70

C=CC[C@@]12C=C(OC)C(=O)[C@@H]([C@H](c3ccc4c(c3)OCO4)[C@H]1C)[C@H]2O
IC50 [1]: Not Active
pIC50 [2]: 4.30 to 5.00

CCCCCCCCCCc1c(C)cc(CCCOC)nc1C
pIC50 [1, 22]: 5.28

CCCCCCCC/C=C\c1c(C)nc(C)c(/C=C\CCCCCCCC)c1C
pIC50 [1, 22]: < 4.70

CCCCCCCC/C=C\c1c(C)cc(CCCOC)nc1C
pIC50 [1, 22]: 5.20

C.C=CC[C@]1(C(=O)OC)CC(=O)C[C@H](c2ccc3c(c2)OCO3)[C@H]1C
pIC50 [1, 22]: < 4.00
pIC50 [2]: < 5.00

COc1cc(C/C=C(\C)CCC=C(C)C)c(O)c(-c2cc3cc(OC)cc(C/C=C(\C)CCC=C(C)C)c3oc2=O)c1
pIC50 [1, 22]: 4.74

C=CCOc1cc2c(cc1OC)[C@H](C)[C@@H](c1ccc3c(c1)OCO3)O2
pIC50 [1, 22]: 4.52
pIC50 [2]: 4.30 to 5.00

CCCCCCCC/C=C\c1c(C)c(/C=C\CCCCCCCC)c2[n+](c1C)CCC2
Activity [4]: inactive
Activity [5]: inactive
Activity [6]: inactive
Activity [7]: Active
Activity [8]: Active
Activity [19]: inactive
Activity [20]: inactive
Activity [21]: inactive

CCCCCCCC/C=C/c1c(C)c(/C=C/CCCCCCCC)c2[n+](c1C)CCC2
pIC50 [1, 22]: 7.02
HC50 [3]: > 58 µM
Activity [4]: inactive
Activity [5]: inactive
Activity [6]: inactive
Activity [7]: Active
Activity [8]: Active

CCCCCCCC/C=C\c1c(C)c(/C=C\CCCCCCCC)c2[n+](c1C)CCC2 [AANIBAMINE]
pIC50 [1]: 6.96
HC50 [3]: > 58 µM

C[C@@H]1CC[C@H]2[C@@H](C)C(=O)O[C@@H]3O[C@@]4(C)CC[C@@H]1[C@]32OO4 [ARTEMISININ]
pIC50 [1, 22]: 8.19

CCCCCCCC/C=C/c1c(C)cc(C)nc1C
pIC50 [1, 22]: < 4.70

CCCCCCCC/C=C/c1c(C)c(/C=C/CCCCCCCC)c2[n+](c1C)CCCC2
Activity [12]: Active
Activity [13]: inactive
pIC50 [1, 22]: 7.21
HC50 [3]: > 58 µM
Activity [14]: inactive
Activity [15]: Active
Activity [16]: inactive

From ChEMBL document CHEMBL4613213, “Anibamine and Its Analogues: Potent Antiplasmodial Agents from Aniba citrifolia” (J Nat Prod, 2020)
